Measurements from ChEMBL document CHEMBL1177728, “Discovery and optimization of boronic acid based inhibitors of autotaxin” (J Med Chem, 2010).

Key:
Autotaxin [1] = target: T1, Autotaxin (Homo sapiens, UniProt Q13822); experiment: Inhibition of 6x-histidine-tagged human recombinant ATX expressed in HEK293 cells at 5 uM by CPF assay; format: cell-based
Procedure, shortened: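 FRET substrate CPF4 at 2 μM with purified His-tagged ATX (~40 nM), run as the bis-pNPP format (pH 7.8 Tris-buffered saline, BSA-FAF, 3 h at room temperature). Fluorescence excited at 355 nm, emission 460 and 520 nm. Inhibitor at 5 μM final.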

Autotaxin [2] = target: T1, Autotaxin; experiment: Inhibition of 6x-histidine-tagged human recombinant ATX expressed in HEK293 cells using bisP-nitrophenyl phosphate as a substrate; format: cell-based; conditions: read-out: IC50
Autotaxin [3] = target: T1, Autotaxin; experiment: Inhibition of 6x-histidine-tagged human recombinant ATX expressed in HEK293 cells using bisP-nitrophenyl phosphate as a substrate at 5 uM; format: cell-based
Procedure, shortened: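 bis-pNPP hydrolysis by purified His-tagged ATX (~40 nM) in Tris-buffered saline pH 7.8 with fatty-acid-free BSA 0.2 mg/mL. Bis-pNPP added as 2 mM stock, 3 h at room temperature. p-Nitrophenol read at 405 nm, corrected by 0 h absorbance. IC50 from 10 concentrations (0.025–100 μM); inhibition at 5 μM final; three independent experiments.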

Autotaxin [4] = target: T1, Autotaxin; experiment: Inhibition of 6x-histidine-tagged human recombinant ATX expressed in HEK293 cells assessed as residual activity using bisP-nitrophenyl phosphate as a substrate; values are per cent of control
Autotaxin [5] = target: T1, Autotaxin; experiment: Inhibition of 6x-histidine-tagged human recombinant ATX expressed in HEK293 cells assessed as residual enzyme activity by lysophosphatidulcholine release assay; format: cell-based
Procedure, shortened: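 Residual activity in the LPC (18:1) choline release assay with purified His-tagged ATX (~40 nM), pH 7.4 Tris with 0.01% Triton X-100, 3 h at 37 C. Inhibitor titrated at 10 concentrations, 0.01–30 μM. Choline detected at 405 nm via choline oxidase/HRP/ABTS.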

Autotaxin [6] = target: T1, Autotaxin; experiment: Inhibition of 6x-histidine-tagged human recombinant ATX expressed in HEK293 cells assessed as lysophosphatidulcholine release; format: cell-based
Procedure, shortened: (§1)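 LPC (18:1) choline release: ATX (~40 nM) secreted by transfected HEK293 cells into serum-free medium, TALON-purified, in 50 mM Tris-HCl pH 7.4 with 0.01% Triton X-100. Substrate added as 80 μM LPC with 10 mM MgCl2 and CaCl2, 3 h at 37 C.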

Autotaxin [7] = target: T1, Autotaxin; experiment: Inhibition of 6x-histidine-tagged human recombinant ATX expressed in HEK293 cells assessed as lysophosphatidulcholine release at 5 uM; format: cell-based
Procedure, shortened: as §1, with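 “C. Choline read at 405 nm by choline oxidase/HRP/ABTS with compound-absorbance correction. IC50 over 10 concentrations (0.01–30 μM); inhibition at 5 μM final.” for “C.”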

SMILES | inhibition (Autotaxin [1]) | IC50 (Autotaxin [2]) | inhibition (Autotaxin [3]) | residual activity (Autotaxin [4]) | Activity (Autotaxin [5]) | IC50 (Autotaxin [6]) | inhibition (Autotaxin [7])
CCCCCCCC/C=C\CCCCCCCC(=O)OC[C@@H](O)COP(=O)(O)O | 67% | – | 80% | 39% | – | – | –
Cn1c(=O)n(C)c2cc(/C=C3\SC(=O)N(Cc4ccccc4)C3=O)ccc21 | 55% | 0.111 µM | 75% | – | – | – | –
CC(C)Cc1ccc(-c2n[nH]c3c2C(c2ccc(N(C)C)cc2)C(C#N)=C(N)O3)cc1 (stereo not given) | 77% | 0.046 µM | 87% | – | – | – | –
O=C(CSc1nc2ccc(N3C(=O)c4ccccc4C3=O)cc2s1)Nc1cccc(Cl)c1 | 66% | 0.261 µM | 71% | – | – | – | –

Continued by falling IC50 (Autotaxin [2]), values first:

inhibition (Autotaxin [1]) | IC50 (Autotaxin [2]) | inhibition (Autotaxin [3]) | residual activity (Autotaxin [4]) | Activity (Autotaxin [5]) | IC50 (Autotaxin [6]) | inhibition (Autotaxin [7]) | SMILES
89% | 0.161 µM | 92% | – | – | – | – | CCOc1cc(/C=C2\SC(=O)N(Cc3ccccc3)C2=O)ccc1OCc1ccc(C(=O)O)cc1
85% | 0.068 µM | 83% | – | – | – | – | COc1cc(/C=C2\SC(=O)N(Cc3ccc(Cl)cc3)C2=O)ccc1OCc1ccncc1
85% | 0.056 µM | 91% | 10% | 35% | 2.5 µM | 55% | COc1cc(/C=C2\SC(=O)N(Cc3ccc(F)cc3)C2=O)ccc1OCc1ccc(C(=O)O)cc1
